Data from ChEMBL document CHEMBL1914449, “Lead optimization at C-2 and N-3 positions of thiazolidin-4-ones as HIV-1 non-nucleoside reverse transcriptase inhibitors” (Bioorg Med Chem, 2011).
Converted amounts (≈) assume the structure as drawn.

Columns and labels:
[1] = system: Human immunodeficiency virus 1; assay: Antiviral activity against R5 tropic Human immunodeficiency virus 1 subtype B-ADA5 infected in human TZM-bl cells assessed as inhibition of virus-induced cytopathic effect after 2 days by luciferase assay; assay type: functional, organism-based; conditions: Human immunodeficiency virus 1, subtype B-ADA5, TZM-bl, 48 h
Outline: (§1)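 TZM-bl cells were seeded at 1 × 10^4 per well and incubated overnight at 37 °C in 5% CO2. Medium was then replaced with HIV-1 stock for 2 h at 37 °C, and compound concentrations giving >50% viability were added. After two days, luciferase activity was read as RLU. EC50 is the mean of two independent assays, each in duplicate. Nevirapine served as positive control.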

[2] = Cytotoxicity in human TZM-bl cells assessed as cell viability after 48 hrs by MTT assay; assay type: cell-based
Outline: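 TZM-bl (JC53BL-13) cells were seeded at 1 × 10^4 per well and incubated overnight at 37 °C in 5% CO2. Medium was replaced with a twofold dilution series of compound for 48 h, and viability was read by MTT absorbance. CC50 (50% cytotoxic concentration) is the mean of three independent assays, each in quadruplicate.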

[3] = Selectivity index, ratio of CC50 for human TZM-bl cells to EC50 for X4 tropic Human immunodeficiency virus 1 subtype B-3B; assay type: cell-based; conditions: read-out: Ratio CC50/EC50
Outline: (§2)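 Selectivity index is CC50/EC50. […] EC50 came from the 2-day luciferase (RLU) readout in HIV-1-infected TZM-bl cells (mean of two assays).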

[4] = Selectivity index, ratio of CC50 for human TZM-bl cells to EC50 for R5 tropic Human immunodeficiency virus 1 subtype B-ADA5; assay type: toxicity, cell-based; conditions: read-out: Ratio CC50/EC50; outline: as §2
[5] = system: Human immunodeficiency virus 1; assay: Antiviral activity against X4 tropic Human immunodeficiency virus 1 subtype D-UG070 infected in human TZM-bl cells assessed as inhibition of virus-induced cytopathic effect after 2 days by luciferase assay; assay type: functional, organism-based; conditions: Human immunodeficiency virus 1, subtype D-UG070, TZM-bl, 48 h; outline: as §1
[6] = system: Human immunodeficiency virus 1; assay: Antiviral activity against R5 tropic Human immunodeficiency virus 1 subtype C-VB59 infected in human TZM-bl cells assessed as inhibition of virus-induced cytopathic effect after 2 days by luciferase assay; assay type: functional, organism-based; conditions: Human immunodeficiency virus 1, subtype C-VB59, TZM-bl, 48 h; outline: as §1
[7] = Selectivity index, ratio of CC50 for human TZM-bl cells to EC50 for X4 tropic Human immunodeficiency virus 1 subtype D-UG070; assay type: toxicity, cell-based; conditions: read-out: Ratio CC50/EC50; outline: as §2
[8] = Selectivity index, ratio of CC50 for human TZM-bl cells to EC50 for R5 tropic Human immunodeficiency virus 1 subtype C-VB59; assay type: toxicity, cell-based; conditions: read-out: Ratio CC50/EC50; outline: as §2
[9] = target: Human immunodeficiency virus type 1 reverse transcriptase (Human immunodeficiency virus 1) (UniProt Q72547); assay: Inhibition of biotin-dNTP labeled HIV-1 reverse transcriptase using ABST as substrate at 100 ug/ml after 1 hr by ELISA
Outline: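 ELISA-format RT assay. Template/primer, biotin- and DIG-labelled dNTPs and RT enzyme in lysis buffer were incubated 1 h at 37 °C. The product was captured on streptavidin, detected with anti-DIG-peroxidase and ABTS substrate, and absorbance read at 405 nm. Activity is reported as percent inhibition of RT.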

[10] = system: Human immunodeficiency virus 1; assay: Antiviral activity against X4 tropic Human immunodeficiency virus 1 subtype B-3B infected in human TZM-bl cells assessed as inhibition of virus-induced cytopathic effect after 2 days by luciferase assay; assay type: functional, organism-based; conditions: 48 h; outline: as §1

SMILES: Cc1cc(N2C(=O)CSC2c2c(Cl)cccc2Cl)no1 (stereo not drawn)
- EC50 [1]: 0.65 µg/mL (≈ 1.97 µM)
- CC50 at 48 h [2]: 40.5 µg/mL (≈ 123 µM)
- selectivity ratio [3]: 116
- selectivity ratio [4]: 62.3
- EC50 [5]: 0.5 µg/mL (≈ 1.52 µM)
- EC50 [6]: 0.35 µg/mL (≈ 1.06 µM)
- selectivity ratio [7]: 81
- selectivity ratio [8]: 116
- inhibition [9]: 75.4%
- EC50 [10]: 0.35 µg/mL (≈ 1.06 µM)

SMILES: Cc1cc(N2C(=O)CSC2c2c(Cl)cncc2Cl)nc(C)c1Br (stereo not drawn)
- EC50 [1]: 4.8 µg/mL (≈ 11.1 µM)
- CC50 at 48 h [2]: 15.6 µg/mL (≈ 36 µM)
- selectivity ratio [3]: 10.4
- selectivity ratio [4]: 3.2
- inhibition [9]: 57.4%
- EC50 [10]: 1.5 µg/mL (≈ 3.46 µM)

SMILES: Cc1cc(C)nc(N2C(=O)CSC2c2c(Cl)cncc2Cl)c1 (stereo not drawn)
- EC50 [1]: 0.31 µg/mL (≈ 0.875 µM)
- CC50 at 48 h [2]: 37.3 µg/mL (≈ 105 µM)
- selectivity ratio [3]: 46.6
- selectivity ratio [4]: 120
- EC50 [5]: 1.55 µg/mL (≈ 4.38 µM)
- EC50 [6]: 1.1 µg/mL (≈ 3.11 µM)
- selectivity ratio [7]: 24.1
- selectivity ratio [8]: 33.9
- inhibition [9]: 85.3%
- EC50 [10]: 0.8 µg/mL (≈ 2.26 µM)

SMILES: Cc1cc(N2C(=O)CSC2c2c(Cl)cccc2Cl)nc(C)c1Br (stereo not drawn)
- EC50 [1]: 0.85 µg/mL (≈ 1.97 µM)
- CC50 at 48 h [2]: 2.5 µg/mL (≈ 5.78 µM)
- selectivity ratio [3]: 2.4
- selectivity ratio [4]: 2.9
- EC50 [5]: 0.29 µg/mL (≈ 0.671 µM)
- EC50 [6]: 0.35 µg/mL (≈ 0.81 µM)
- selectivity ratio [7]: 8.6
- selectivity ratio [8]: 7.1
- inhibition [9]: 60.7%
- EC50 [10]: 1.04 µg/mL (≈ 2.41 µM)

SMILES: Cc1cc(N2C(=O)CSC2c2c(F)cccc2Cl)nc(C)c1Br (stereo not drawn)
- EC50 [1]: 0.12 µg/mL (≈ 0.289 µM)
- CC50 at 48 h [2]: 40.2 µg/mL (≈ 96.7 µM)
- selectivity ratio [3]: 447
- selectivity ratio [4]: 335
- EC50 [5]: 0.1 µg/mL (≈ 0.241 µM)
- EC50 [6]: 0.07 µg/mL (≈ 0.168 µM)
- selectivity ratio [7]: 402
- selectivity ratio [8]: 574
- inhibition [9]: 91.2%
- EC50 [10]: 0.09 µg/mL (≈ 0.216 µM)

SMILES: Cc1cccc(N2C(=O)CSC2c2c(Cl)cncc2Cl)n1 (stereo not drawn)
- EC50 [1]: 1.64 µg/mL (≈ 4.82 µM)
- CC50 at 48 h [2]: 45 µg/mL (≈ 132 µM)
- selectivity ratio [3]: 69.8
- selectivity ratio [4]: 27.4
- EC50 [5]: 3.1 µg/mL (≈ 9.11 µM)
- EC50 [6]: 1.95 µg/mL (≈ 5.73 µM)
- selectivity ratio [7]: 14.5
- selectivity ratio [8]: 23.1
- inhibition [9]: 84.1%
- EC50 [10]: 0.65 µg/mL (≈ 1.91 µM)

SMILES: Cc1cc(N2C(=O)CSC2c2c(F)cccc2F)no1 (stereo not drawn)
- EC50 [1]: 1.34 µg/mL (≈ 4.52 µM)
- CC50 at 48 h [2]: 62.7 µg/mL (≈ 212 µM)
- selectivity ratio [3]: 62
- selectivity ratio [4]: 46.8
- EC50 [5]: 1.9 µg/mL (≈ 6.41 µM)
- EC50 [6]: 1.45 µg/mL (≈ 4.89 µM)
- selectivity ratio [7]: 33
- selectivity ratio [8]: 43.2
- inhibition [9]: 98.1%
- EC50 [10]: 1.01 µg/mL (≈ 3.41 µM)

SMILES: Cc1cccc(N2C(=O)CSC2c2c(Br)cncc2Br)n1 (stereo not drawn)
- EC50 [1]: 4.11 µg/mL (≈ 9.58 µM)
- CC50 at 48 h [2]: 26.7 µg/mL (≈ 62.2 µM)
- selectivity ratio [3]: 12
- selectivity ratio [4]: 6.5
- EC50 [5]: 5.55 µg/mL (≈ 12.9 µM)
- EC50 [6]: 2.24 µg/mL (≈ 5.22 µM)
- selectivity ratio [7]: 4.8
- selectivity ratio [8]: 11.9
- inhibition [9]: 77.6%
- EC50 [10]: 2.22 µg/mL (≈ 5.17 µM)

SMILES: Cc1nc(N2C(=O)CSC2c2c(Br)cncc2Br)ccc1Br (stereo not drawn)
- EC50 [1]: 2.52 µg/mL (≈ 4.96 µM)
- CC50 at 48 h [2]: 26.9 µg/mL (≈ 52.9 µM)
- selectivity ratio [3]: 4.4
- selectivity ratio [4]: 10.7
- inhibition [9]: 75.9%
- EC50 [10]: 6.09 µg/mL (≈ 12 µM)

SMILES: Cc1cc(C)nc(N2C(=O)CSC2c2c(Br)cncc2Br)c1 (stereo not drawn)
- EC50 [1]: 1.21 µg/mL (≈ 2.73 µM)
- CC50 at 48 h [2]: 49.8 µg/mL (≈ 112 µM)
- selectivity ratio [3]: 35.3
- selectivity ratio [4]: 41.1
- EC50 [5]: 2.1 µg/mL (≈ 4.74 µM)
- EC50 [6]: 1.59 µg/mL (≈ 3.59 µM)
- selectivity ratio [7]: 23.7
- selectivity ratio [8]: 31.3
- inhibition [9]: 62.8%
- EC50 [10]: 1.41 µg/mL (≈ 3.18 µM)

SMILES: CSc1nc(Cl)cc(N2C(=O)CSC2c2c(F)cccc2Cl)n1 (stereo not drawn)
- EC50 [1]: 1.26 µg/mL (≈ 3.23 µM)
- CC50 at 48 h [2]: 27 µg/mL (≈ 69.2 µM)
- selectivity ratio [3]: 29
- selectivity ratio [4]: 21.4
- EC50 [5]: 1.8 µg/mL (≈ 4.61 µM)
- EC50 [6]: 0.65 µg/mL (≈ 1.67 µM)
- selectivity ratio [7]: 15
- selectivity ratio [8]: 41.5
- inhibition [9]: 76.5%
- EC50 [10]: 0.93 µg/mL (≈ 2.38 µM)

SMILES: Cc1ccnc2c1NC(=O)c1cccnc1N2C1CC1 [NEVIRAPINE]
- EC50 [1]: 0.05 µg/mL (≈ 0.188 µM)
- CC50 at 48 h [2]: 76.1 µg/mL (≈ 286 µM)
- selectivity ratio [3]: 1520
- selectivity ratio [4]: 1520
- EC50 [5]: 0.05 µg/mL (≈ 0.188 µM)
- EC50 [6]: 0.05 µg/mL (≈ 0.188 µM)
- selectivity ratio [7]: 1520
- selectivity ratio [8]: 1520
- EC50 [10]: 0.05 µg/mL (≈ 0.188 µM)

SMILES: Cc1cc(N2C(=O)CSC2c2c(F)cccc2Cl)no1 (stereo not drawn)
- EC50 [1]: 1.06 µg/mL (≈ 3.39 µM)
- CC50 at 48 h [2]: 38.5 µg/mL (≈ 123 µM)
- selectivity ratio [3]: 57.4
- selectivity ratio [4]: 36.3
- EC50 [5]: 0.75 µg/mL (≈ 2.4 µM)
- EC50 [6]: 0.68 µg/mL (≈ 2.17 µM)
- selectivity ratio [7]: 51.3
- selectivity ratio [8]: 56.6
- inhibition [9]: 95.5%
- EC50 [10]: 0.67 µg/mL (≈ 2.14 µM)

SMILES: CC(C)(C)c1cc(N2C(=O)CSC2c2c(F)cccc2Cl)no1 (stereo not drawn)
- EC50 [1]: 3.07 µg/mL (≈ 8.65 µM)
- CC50 at 48 h [2]: 40.7 µg/mL (≈ 115 µM)
- selectivity ratio [3]: 20.8
- selectivity ratio [4]: 13.2
- EC50 [5]: 1.6 µg/mL (≈ 4.51 µM)
- EC50 [6]: 2.5 µg/mL (≈ 7.05 µM)
- selectivity ratio [7]: 24.4
- selectivity ratio [8]: 16.2
- inhibition [9]: 51.1%
- EC50 [10]: 1.95 µg/mL (≈ 5.5 µM)

SMILES: CC(C)(C)c1cc(N2C(=O)CSC2c2c(F)cccc2F)no1 (stereo not drawn)
- EC50 [1]: 2.58 µg/mL (≈ 7.62 µM)
- CC50 at 48 h [2]: 45.9 µg/mL (≈ 136 µM)
- selectivity ratio [3]: 15.5
- selectivity ratio [4]: 18
- inhibition [9]: 71.5%
- EC50 [10]: 2.97 µg/mL (≈ 8.78 µM)

SMILES: CC(C)(C)c1cc(N2C(=O)CSC2c2c(Cl)cccc2Cl)no1 (stereo not drawn)
- EC50 [1]: 2.4 µg/mL (≈ 6.46 µM)
- CC50 at 48 h [2]: 48.5 µg/mL (≈ 131 µM)
- selectivity ratio [3]: 32.6
- selectivity ratio [4]: 20
- EC50 [5]: 1.76 µg/mL (≈ 4.74 µM)
- EC50 [6]: 1.8 µg/mL (≈ 4.85 µM)
- selectivity ratio [7]: 27.5
- selectivity ratio [8]: 26.9
- inhibition [9]: 50.4%
- EC50 [10]: 1.49 µg/mL (≈ 4.01 µM)

SMILES: Cc1cc(N2C(=O)CSC2c2c(Br)cncc2Br)nc(C)c1Br (stereo not drawn)
- inhibition [9]: 62%

SMILES: Cc1nc(N2C(=O)CSC2c2c(Cl)cncc2Cl)ccc1Br (stereo not drawn)
- EC50 [1]: 2.17 µg/mL (≈ 5.18 µM)
- CC50 at 48 h [2]: 66.7 µg/mL (≈ 159 µM)
- selectivity ratio [3]: 10.8
- selectivity ratio [4]: 30.7
- EC50 [5]: 8.45 µg/mL (≈ 20.2 µM)
- EC50 [6]: 6.5 µg/mL (≈ 15.5 µM)
- selectivity ratio [7]: 7.89
- selectivity ratio [8]: 10.3
- inhibition [9]: 76.6%
- EC50 [10]: 6.18 µg/mL (≈ 14.7 µM)
